According to ChEMBL document CHEMBL4390651, “Indole based antimalarial compounds targeting the melatonin pathway: Their design, synthesis and biological evaluation” (Eur J Med Chem, 2019):
The source made the active and inactive calls. The calls are words filed in the database; no cut-off is given here.

Legend:
Plasmodium falciparum [1] = assay: Antimalarial activity against ring stage of Plasmodium falciparum 3D7 infected in human erythrocytes assessed as parasite survival level at 10 uM incubated for 48 hrs by Giemsa staining-based microscopic analysis (reference value: 51.3 +/- 1.83%); format: functional; conditions: 3D7, 48 h
Plasmodium falciparum [2] = assay: (§1) Antimalarial activity against mixed stage of Plasmodium falciparum infected in human erythrocytes assessed as protection against melatonin-induced parasite synchronization by measuring parasitemia at 5 uM incubated for 48 hrs by Giemsa staining-based microscopic analysis (reference value: 4.76 +/- 0.61%); format: functional
Plasmodium falciparum [3] = assay: as §1, with “measured immediately at 0” for “incubated for 48”, “1.05” for “4.76”, “0.07%)” for “0.61%)”; format: functional
[4] = molecular target: Melatonin receptor type 1A (Homo sapiens) (UniProt P48039); assay: Inhibition of human MTNR1 receptor at 5 uM using TMB as substrate preincubated for 1 hr followed by substrate addition by ELISA relative to control
Outline: (§2)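 ELISA kit format: compounds incubated 1 h with MTNR1 receptor (5 ng/mL), melatonin as control. TMB substrate, stop solution, OD read at 450 nm; expressed as % inhibition.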

[5] = molecular target: Melatonin receptor type 1A (Homo sapiens) (UniProt P48039); assay: Inhibition of human MTNR1 receptor at 500 nM using TMB as substrate preincubated for 1 hr followed by substrate addition by ELISA relative to control; outline: as §2
Plasmodium falciparum [6] = assay: (§3) Antimalarial activity against schizont stage of Plasmodium falciparum infected in human erythrocytes assessed as protection against melatonin-induced parasite synchronization by measuring parasitemia 1 uM incubated for 48 hrs by Giemsa staining-based microscopic analysis (reference value: 0%); format: functional
Plasmodium falciparum [7] = assay: (§4) Antimalarial activity against schizont stage of Plasmodium falciparum infected in human erythrocytes assessed as protection against melatonin-induced parasite synchronization by measuring parasitemia 5 uM incubated for 48 hrs by Giemsa staining-based microscopic analysis (reference value: 0%); format: functional
Plasmodium falciparum [8] = assay: as §1, with “1” for “5”, “measured immediately at 0” for “incubated for 48”, “1.05” for “4.76”, “0.07%)” for “0.61%)”; format: functional
Plasmodium falciparum [9] = assay: Antimalarial activity against chloroquine resistant Plasmodium falciparum RKL9 infected in human erythrocytes assessed as reduction in parasitemia incubated for 0 to 48 hrs by Giemsa staining-based microscopic analysis; format: functional, organism-based
Outline: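 Sorbitol-synchronized ring-stage culture at 1% parasitemia, 5% hematocrit in human O+ erythrocytes (RPMI 1640, 0.5% albumax, hypoxanthine, gentamicin; 37 °C, 5% CO2/5% O2/90% N2). Compounds at […] for 48 h. Parasitemia counted on Giemsa-stained smears at 0 and 48 h. DMSO control. Mean of three independent experiments ±SD.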

Plasmodium falciparum [10] = assay: as §3, with “measured immediately” for “incubated for 48 hrs”, “23.25 +/- 0.35%)” for “0%)”; format: functional
Plasmodium falciparum [11] = assay: Antimalarial activity against synchronized ring stage of Plasmodium falciparum 3D7 infected in human erythrocytes assessed as inhibition of parasite growth incubated for 48 hrs by Giemsa staining-based microscopic analysis; format: functional, organism-based; conditions: 3D7, 48 h
Outline: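 Sorbitol-synchronized ring-stage 3D7 in human O+ erythrocytes was exposed to four concentrations (1, 5, 10 and 20) for 48 h. Parasitemia was counted on Giemsa smears and IC50 taken from the dose-response curve. Mean ± SD of three independent experiments.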

Plasmodium falciparum [12] = assay: as §4, with “troph” for “schizont”, “measured immediately” for “incubated for 48 hrs”, “52.50 +/- 0.70%)” for “0%)”; format: functional
Plasmodium falciparum [13] = assay: as §3, with “ring” for “schizont”, “11.80 +/- 9.19%)” for “0%)”; format: functional
Plasmodium falciparum [14] = assay: Antimalarial activity against synchronized ring stage of Plasmodium falciparum 3D7 infected in human erythrocytes assessed as inhibition of parasite growth at 10 uM incubated for 0 to 48 hrs by Giemsa staining-based microscopic analysis; format: functional
Outline: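 3D7 was sorbitol-synchronized to ring stage at 1% parasitemia, cultured in human O+ erythrocytes (5% hematocrit, RPMI 1640/albumax, 37 °C, low-O2 gas), and exposed for 48 h, with DMSO as control. Giemsa smears at 0, 12, 24, 36 and 48 h gave parasitemia and stage morphology. Mean ± SD of three independent experiments.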

[15] = Stability of the compound in 0.01 N HCL at pH 2.0 assessed as compound remaining at 1 mg/ml incubated for 0 to 24 hrs by HPLC analysis relative to control; format: physicochemical; conditions: for Stability: buffer; for remaining at 1 mg/ml: 0.01 N HCl, read-out: Stability
Outline: (§5)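 Compound stock in acetonitrile was added to 1.0 mL of fresh 0.01 N HCl (pH 2.0) or phosphate buffer (pH 7.4), held at 37 °C, and the amount remaining was measured by HPLC at intervals from 0 to 24 h.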

[16] = Stability of the compound in phosphate buffer at pH 7.4 assessed as compound remaining at 1 mg/ml incubated for 0 to 24 hrs by HPLC analysis relative to control; format: physicochemical; conditions: for remaining at 1 mg/ml: phosphate buffer, read-out: Stability; for Stability: buffer; outline: as §5
Plasmodium falciparum [17] = assay: Antimalarial activity against schizont stage of Plasmodium falciparum 3D7 infected in human erythrocytes assessed as parasite survival level at 10 uM incubated for 48 hrs by Giemsa staining-based microscopic analysis (reference value: 5 +/- 7.07%); format: functional; conditions: 3D7, 48 h
Plasmodium falciparum [18] = assay: as §4, with “troph” for “schizont”, “88.20 +/- 9.19%)” for “0%)”; format: functional
Plasmodium falciparum [19] = assay: Antimalarial activity against trophozoite stage of Plasmodium falciparum 3D7 infected in human erythrocytes assessed as parasite survival level at 10 uM incubated for 48 hrs by Giemsa staining-based microscopic analysis (reference value: 43.65 +/- 5.16%); format: functional; conditions: 3D7, 48 h
Plasmodium falciparum [20] = assay: Antimalarial activity against schizont stage of Plasmodium falciparum 3D7 infected in human erythrocytes assessed as parasite survival level at 10 uM measured immediately at 0 hrs by Giemsa staining-based microscopic analysis (reference value: 0%); format: functional; conditions: 3D7, 0 h
Plasmodium falciparum [21] = assay: as §3, with “troph” for “schizont”, “measured immediately” for “incubated for 48 hrs”, “52.50 +/- 0.70%)” for “0%)”; format: functional
Plasmodium falciparum [22] = assay: as §4, with “ring” for “schizont”, “measured immediately” for “incubated for 48 hrs”, “23.90 +/- 0.84%)” for “0%)”; format: functional
Plasmodium falciparum [23] = assay: Antimalarial activity against ring stage of Plasmodium falciparum 3D7 infected in human erythrocytes assessed as parasite survival level at 10 uM measured immediately at 0 hrs by Giemsa staining-based microscopic analysis (reference value: 96.4 +/- 5.09%); format: functional; conditions: 3D7, 0 h
Plasmodium falciparum [24] = assay: as §3, with “ring” for “schizont”, “measured immediately” for “incubated for 48 hrs”, “23.90 +/- 0.84%)” for “0%)”; format: functional
Plasmodium falciparum [25] = assay: as §4, with “ring” for “schizont”, “11.80 +/- 9.19%)” for “0%)”; format: functional
Plasmodium falciparum [26] = assay: as §4, with “measured immediately” for “incubated for 48 hrs”, “23.25 +/- 0.35%)” for “0%)”; format: functional
Plasmodium falciparum [27] = assay: as §3, with “troph” for “schizont”, “88.20 +/- 9.19%)” for “0%)”; format: functional
Plasmodium falciparum [28] = assay: Antimalarial activity against trophozoite stage of Plasmodium falciparum 3D7 infected in human erythrocytes assessed as parasite survival level at 10 uM measured immediately at 0 hrs by Giemsa staining-based microscopic analysis (reference value: 3.55 +/- 5.02%); format: functional; conditions: 3D7, 0 h
Plasmodium falciparum [29] = assay: as §1, with “1” for “5”; format: functional
Plasmodium falciparum [30] = assay: Antimalarial activity against Plasmodium falciparum 3D7 ring stage synchronized forms infected in human erythrocytes assessed as inhibition of parasite proliferation at 5 uM incubated for 48 hrs by Giemsa-staining method; format: functional; conditions: 3D7, 48 h
Outline: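 P. falciparum 3D7 grown in human O+ erythrocytes at 5% hematocrit in RPMI 1640 with NaHCO3, albumax, gentamicin and hypoxanthine, at 37 °C under 90% N2/5% CO2/5% O2. Single-concentration screen read as % inhibition of parasite proliferation. Mean of three experiments, each in triplicate.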

[31] = molecular target: Melatonin receptor type 1A (Homo sapiens) (UniProt P48039); assay: Inhibition of human MTNR1 receptor at 500 nM to 5 uM using TMB as substrate preincubated for 1 hr followed by substrate addition by ELISA relative to control; outline: as §2
Plasmodium falciparum [32] = assay: Antimalarial activity against Plasmodium falciparum 3D7 infected in human erythrocytes assessed as reduction in [3H]hypoxanthine incorporation pretreated for 24 hrs followed by [3H]hypoxanthine addition and measured after 48 hrs by scintillation counting method
[33] = molecular target: Melatonin receptor type 1A (Homo sapiens) (UniProt P48039); assay: Inhibition of human MTNR1 receptor at 1 uM using TMB as substrate preincubated for 1 hr followed by substrate addition by ELISA relative to control; outline: as §2

Sequence of Melatonin receptor type 1A (Homo sapiens) (P48039 whole entry): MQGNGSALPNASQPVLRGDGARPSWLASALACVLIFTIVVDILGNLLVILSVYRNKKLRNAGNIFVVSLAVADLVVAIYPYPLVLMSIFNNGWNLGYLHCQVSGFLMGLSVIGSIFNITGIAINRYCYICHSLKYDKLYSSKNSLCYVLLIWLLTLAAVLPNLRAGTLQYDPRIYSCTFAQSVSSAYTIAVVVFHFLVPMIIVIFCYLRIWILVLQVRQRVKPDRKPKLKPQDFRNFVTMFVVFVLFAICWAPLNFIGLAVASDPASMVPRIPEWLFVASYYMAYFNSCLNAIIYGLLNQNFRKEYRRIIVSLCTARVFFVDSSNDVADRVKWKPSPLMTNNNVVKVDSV

Compound | survival at 10 µM (Plasmodium falciparum [1]) [%] | inhibition (Plasmodium falciparum [9]) | IC50 (Plasmodium falciparum [11]) [nM] | growth inhibition (GI) (Plasmodium falciparum [14]) | survival at 10 µM (Plasmodium falciparum [17]) [%] | survival at 10 µM (Plasmodium falciparum [19]) [%] | survival at 10 µM (Plasmodium falciparum [20]) [%] | survival at 10 µM (Plasmodium falciparum [23]) [%] | survival at 10 µM (Plasmodium falciparum [28]) [%] | inhibition at 5 µM (Plasmodium falciparum [30]) [%] | also measured
C/N=C(/c1cc(C(F)(F)F)cc(C(F)(F)F)c1)c1[nH]c2ccc(OC)cc2c1CCNC(=O)OC | 4.95 | Dose dependent effect | 740 | Active | 0 | 95 | 0 | 95 | 5 | – | Activity (Plasmodium falciparum [2]): 1.65%; Activity (Plasmodium falciparum [3]): 1.1%; inhibition [4]: 85%; inhibition [5]: 75%; Activity (Plasmodium falciparum [6]): 2.9%; Activity (Plasmodium falciparum [7]): 1.85%; Activity (Plasmodium falciparum [8]): 1.15%; Activity (Plasmodium falciparum [10]): 22.95%; Activity (Plasmodium falciparum [12]): 53.25%; Activity (Plasmodium falciparum [13]): 18%; Stability [15]: Unstable; remaining at 1 mg/ml [16]: 60%; Activity (Plasmodium falciparum [18]): 70.9%; Activity (Plasmodium falciparum [21]): 53.8%; Activity (Plasmodium falciparum [22]): 24.1%; Activity (Plasmodium falciparum [24]): 24.2%; Activity (Plasmodium falciparum [25]): 27.25%; Activity (Plasmodium falciparum [26]): 21.85%; Activity (Plasmodium falciparum [27]): 79.1%; Activity (Plasmodium falciparum [29]): 2.8%
C/N=C(/c1ccc(Cl)cc1)c1[nH]c2ccccc2c1CCNC(=O)OC | – | – | – | – | – | – | – | – | – | 32 | –
COC(=O)NCCc1c(C(=O)c2ccc(Cl)cc2)[nH]c2ccccc12 | – | – | – | – | – | – | – | – | – | 9 | –
C/N=C(/c1ccc(OC)cc1F)c1[nH]c2ccccc2c1CCNC(=O)OC | – | – | – | – | – | – | – | – | – | 47 | –
CC/N=C(/c1ccc(C)cc1)c1[nH]c2ccccc2c1CCNC(=O)OC | 0 | Dose dependent effect | 4280 | Active | 2.5 | 97.5 | 0 | 93 | 7 | – | remaining at 1 mg/ml [15]: 20%; Stability [16]: Unstable; inhibition [31]: inactive
CNCCc1c(/C=C/[C@@]2(C)C[C@H](C=C(C)C)c3c(CCNC)c4ccccc4n32)[nH]c2ccccc12 | – | – | – | – | – | – | – | – | – | – | IC50 (Plasmodium falciparum [32]): 150 to 1420 nM
CC/N=C(/c1cc(C(F)(F)F)cc(C(F)(F)F)c1)c1[nH]c2ccc(OC)cc2c1CCNC(=O)OC | 68.5 | Dose dependent effect | 2730 | Active | 14 | 17.5 | 0.5 | 92.5 | 7 | – | inhibition [4]: 70%; inhibition [5]: 60%; Stability [15]: Unstable; remaining at 1 mg/ml [16]: 60%; inhibition [33]: 80%
CC(C)=C[C@H]1C[C@@](C)(/C=C/c2[nH]c3ccccc3c2CCN(C)C)n2c1c(CCN(C)C)c1ccccc12 | – | – | – | – | – | – | – | – | – | – | IC50 (Plasmodium falciparum [32]): 150 to 1420 nM
CC(=O)NCCc1c(Cc2ccccc2)[nH]c2ccccc12 [LUZINDOLE] | 61.6 | – | – | Active | 0 | 38.4 | 0.5 | 91.5 | 8 | 48 | Activity (Plasmodium falciparum [2]): 2.56%; Activity (Plasmodium falciparum [3]): 1.03%; Activity (Plasmodium falciparum [6]): 0%; Activity (Plasmodium falciparum [7]): 0.88%; Activity (Plasmodium falciparum [8]): 1.1%; Activity (Plasmodium falciparum [10]): 25.8%; Activity (Plasmodium falciparum [12]): 51.9%; Activity (Plasmodium falciparum [13]): 19.1%; Activity (Plasmodium falciparum [18]): 77.15%; Activity (Plasmodium falciparum [21]): 50.5%; Activity (Plasmodium falciparum [22]): 23.75%; Activity (Plasmodium falciparum [24]): 23%; Activity (Plasmodium falciparum [25]): 21.97%; Activity (Plasmodium falciparum [26]): 24%; Activity (Plasmodium falciparum [27]): 80.9%; Activity (Plasmodium falciparum [29]): 2.88%
C/N=C(\c1cc(Br)cs1)c1[nH]c2ccccc2c1CCNC(=O)OC | – | – | – | – | – | – | – | – | – | – | inhibition at 10 µM (Plasmodium falciparum [14]): 15%
CC(C)=C[C@H]1C[C@](C)(/C=C/c2[nH]c3ccccc3c2CCN(C)C)n2c1c(CCN(C)C)c1ccccc12 | – | – | – | – | – | – | – | – | – | – | IC50 (Plasmodium falciparum [32]): 150 to 1420 nM
C/N=C(/c1ccccc1)c1[nH]c2ccccc2c1CCNC(=O)OC | 17.5 | Dose dependent effect | 890 | Active | 5 | 77.5 | 0 | 95.8 | 4.15 | – | Stability [15]: Unstable; Stability [16]: Unstable
C/N=C(\c1[nH]c2ccccc2c1CCNC(=O)OC)c1c(F)cccc1F | 61.2 | Dose dependent effect | 730 | Active | 11.2 | 27.5 | 2.82 | 93 | 3 | – | remaining at 1 mg/ml [15]: 90%; remaining at 1 mg/ml [16]: 95%
